Like-named read-outs stand apart in the source and are kept apart here.
Experiments:
[1] = humans, intravenous injection; cited from earlier work
[2] = test system: atraumatic rat model of shoulder arthrofibrosis; experiment: Histological assessment of rat shoulder joints; assay type: in vivo, Sprague Dawley rats
Procedure, shortened: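 Female Sprague Dawley rats with contracted shoulders receiving intraarticular doses (repeated 2 μg/kg injections or saline; or single 10 μg/kg microparticles or unloaded particles at equivalent PLGA mass) from remobilization. Joints fixed and decalcified at 14 or 56 days; coronal sections stained with H&E, Masson's Trichrome, Safranin O. Immune activation scored on H&E; axillary pouch thickness measured; n=5; mean ± STDev; ANOVA.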

[3] = cited from earlier work
[4] = Circular dichroism of RLX secondary structure; assay type: physicochemical
[5] = Pharmacokinetics and biodistribution of ^125I-RLX after intraarticular injection; set-up: species or system Sprague Dawley rats; settings: rat, in vivo
[6] = test system: mouse models of myocardial infarction; settings: cited from earlier work

## human relaxin-2 [RLX]
[1]
  half-life: 1.6 h
[2]; 14 days post-treatment, n=5
  inflammatory infiltrate, histological scoring: negligible inflammation
[2]; 56 days after remobilization, H&E, Masson's Trichrome
  joint architecture: restored delineation of the humeral head and glenoid surface, absence of fibrotic adhesions
[2]; 56 days post-treatment, n=5
  inflammatory infiltrate, histological scoring: negligible inflammation
[2]; 56 days, n=5
  synovial membrane thickness in the axillary pouch: restoration to baseline values
[3]; acute heart failure, 30 μg/kg/day continuous IV infusion over 48 hr
  toxicological profile: favorable toxicological profile
[3]; induction of labor, 75μg/kg/day continuous IV infusion over 24 hr
  toxicological profile: favorable toxicological profile
[4]; after organic solvents, mechanical and thermal forces of encapsulation
  alpha helical structure (CD) after encapsulation processing: maintenance of the alpha helical structure
[4]; long-term incubation at 37 °C
  alpha helical structure (CD, negative peaks at 208 and 222 nm) after extended incubation: maintenance of the alpha helical structure
[5]
  CL: 20.6 (15.1, 31.8) (mL/kg)·hr
  average plasma exposure, Cavg: 2.05 ng/mL/h
  clearance at the time of dose re-administration: > 99%
  maximum plasma exposure, Cmax: 16 ng/mL
  t1/2-α: 0.954 (0.852, 1.15) h
  t1/2-α (effective synovial half-life): 0.305 (0.280, 0.346) h
[6]
  bioactive average plasma exposure concentration, Cavg: 20 to 40 ng/mL

From article PMC9948766 (Science translational medicine, 2022)
